How the values were obtained:
SARS-CoV-2 M^pro [1] = biological target: T1, SARS-CoV-2 M^pro (Severe acute respiratory syndrome coronavirus 2, UniProt P0DTD1); assay: Surface plasmon resonance; assay type: binding
[2] = DPPH radical scavenging activity; details: 37 °C, 30 min, 517 nm
Summary of the method: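 Tea leaf solvent-extract fractions (petroleum ether, ethyl acetate, methanol, dichloromethane, methanol-water), each tested at several concentrations. Samples mixed 1:1 with 200 μM DPPH in ethanol, incubated 30 min at 37 °C, A517 read. Scavenging % = (1 − [(A_sample − A_blank)/A_control]) × 100, with control = water plus DPPH and blank = sample plus ethanol. Run three times.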

SARS-CoV-2 M^pro [3] = biological target: T1, SARS-CoV-2 M^pro; details: read-out: IC50 of M^pro inhibition; beyotime enhanced inhibition kit; cited from earlier work
M^pro = details: read-out: IC50 of M^pro inhibition; cited from earlier work
C. elegans = details: cited from earlier work

Oc1cc(O)c2c(c1)O[C@H](c1ccc(O)c(O)c1)[C@H](O)C2 [EC, (−)-epicatechin]
Kd (SARS-CoV-2 M^pro [1]): 23.9 µM

O=C1O[C@H]([C@@H](O)CO)C(O)=C1O [VC]
IC50 of DPPH free radical scavenging [2]: 1.14 µg/mL

CC(C)=CCc1cc(/C=C2\OC(=O)C(c3cc4c(cc3O)OC(C)(C)CC4)=C2O)ccc1O [aspulvinone D]
IC50 (SARS-CoV-2 M^pro [3]): 10.3 ± 0.6 µM

CC(C)(O)C1Cc2cc(/C=C3\OC(=O)C(c4cc5c(cc4O)OC(C)(C)C(O)C5)=C3O)ccc2O1 (centres unmarked) [aspulvinone M]
IC50 (SARS-CoV-2 M^pro [3]): 9.4 ± 0.6 µM

O=c1c2ccccc2[se]n1-c1ccccc1 [ebselen]
IC50 (M^pro): 0.04 ± 0.004 µM

Zijuanin E
extension of lifespan of C. elegans (C. elegans): 67.2%

Zijuanin F
extension of lifespan of C. elegans (C. elegans): 56.0%

aspulvinone R
IC50 (SARS-CoV-2 M^pro [3]): 7.7 ± 0.6 µM
